# Screening data deposited in PubChem by SRMLSC.
# An excerpt weighted towards active compounds, which were near 6.6% of everything screened.
# HER2 expr 66K: Her2 kinase expression inhibition; P04626; SKBR-3 HER2 protein level, AlphaScreen, 18-24 h; active compounds read low; HER2 level % of control, % at 10 µM; hit rate 0.69% among 65,000; AID 645;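 active = HER2 level under 5% of the carrier-only control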;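 note: 100% = DMSO carrier and 0% = 500 nM PU-H71 HSP90 inhibitor; lower value means stronger loss of Her2 protein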
# Target sequence (P04626 whole entry, looked up): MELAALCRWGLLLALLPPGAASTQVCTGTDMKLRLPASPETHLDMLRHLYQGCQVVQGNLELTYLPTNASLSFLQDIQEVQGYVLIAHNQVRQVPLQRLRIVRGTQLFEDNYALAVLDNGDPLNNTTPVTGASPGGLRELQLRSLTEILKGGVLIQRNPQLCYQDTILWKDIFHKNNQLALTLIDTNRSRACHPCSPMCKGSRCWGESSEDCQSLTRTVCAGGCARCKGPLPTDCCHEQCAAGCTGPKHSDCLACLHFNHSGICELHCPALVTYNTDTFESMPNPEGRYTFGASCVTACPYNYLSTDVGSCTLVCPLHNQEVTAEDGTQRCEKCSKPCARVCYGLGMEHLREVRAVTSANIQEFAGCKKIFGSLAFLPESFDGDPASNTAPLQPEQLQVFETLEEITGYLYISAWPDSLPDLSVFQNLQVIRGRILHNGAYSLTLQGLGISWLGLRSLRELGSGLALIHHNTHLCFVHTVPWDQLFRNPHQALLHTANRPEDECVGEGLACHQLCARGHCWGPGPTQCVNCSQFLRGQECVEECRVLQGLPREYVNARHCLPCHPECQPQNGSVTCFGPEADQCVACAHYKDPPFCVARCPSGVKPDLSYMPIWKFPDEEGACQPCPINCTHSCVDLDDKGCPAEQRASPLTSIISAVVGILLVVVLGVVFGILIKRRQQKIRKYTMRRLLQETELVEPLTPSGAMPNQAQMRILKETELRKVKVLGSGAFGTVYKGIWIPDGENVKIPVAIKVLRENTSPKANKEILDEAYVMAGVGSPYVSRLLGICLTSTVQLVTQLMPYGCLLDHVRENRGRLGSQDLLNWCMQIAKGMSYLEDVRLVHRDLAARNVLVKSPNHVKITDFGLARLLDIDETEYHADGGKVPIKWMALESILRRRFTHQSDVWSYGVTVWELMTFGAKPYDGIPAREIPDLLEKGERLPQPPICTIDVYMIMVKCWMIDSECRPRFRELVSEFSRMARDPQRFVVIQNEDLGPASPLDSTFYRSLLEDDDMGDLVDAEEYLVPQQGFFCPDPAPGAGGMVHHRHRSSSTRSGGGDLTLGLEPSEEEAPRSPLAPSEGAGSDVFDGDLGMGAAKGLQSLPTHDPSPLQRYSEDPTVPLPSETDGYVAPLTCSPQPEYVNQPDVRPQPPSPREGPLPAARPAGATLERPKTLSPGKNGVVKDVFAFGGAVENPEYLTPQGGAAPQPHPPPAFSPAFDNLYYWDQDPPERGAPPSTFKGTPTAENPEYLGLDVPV
# PostGolgi ctrl: inhibits growth of the yeast control strain. inhibition, % at 10 µM. hit rate 5% among 98,000. efflux-deficient yeast background strain, growth absorbance A615, 16 h
# E coli WT exp: growth inhibitors of E. coli BW25113 wild type | OD600 absorbance | growth inhibition, % at 100 µM | hit rate 0.15% among 98,000 | AID 710;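 active = growth inhibition above about 50% at one test dose, limit read from the data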;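 note: growth measured after 20 h incubation at 37 °C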
# PostGolgi yeast: growth inhibition of a yeast mutant, post-Golgi transport screen | post-Golgi transport phenotypic cell assay | inhibition, % at 10 µM | hit rate 0.9% among 98,000;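 note: yeast cells grown in 1536-well plates; yeast grown about 18 h at 30C before absorbance read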
# Ecoli tolC: growth inhibitors of E. coli BW25113 tolC mutant; OD615; growth inhibition, % at 10 µM (by protocol); hit rate 2.2% among 65,000; AID 573;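 active = growth inhibition at or above a cutoff equal to the mean over every tested compound plus 3 SD, cut at about 60% in these data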;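 note: growth measured after 20 h incubation at 37 °C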
#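 test system = E. coli BW25113 ΔtolC::kan bacteria | medium = LB with kanamycin 50 µg/mL | signal = OD at 615 nm | schedule = 37 °C, 20 h exposure | evaluation = % inhibition of E. coli growth | compound dosing = one dose of 10 µM final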
# * marks the source's active call; other numbers are inactive results; x = not tested or not shown. Cut-off read from the data, not from the text of the source, unless noted: active = inhibition above about 30%; inactive = the rest.
SMILES,HER2 expr 66K,PostGolgi ctrl,E coli WT exp,PostGolgi yeast,Ecoli tolC
CCOC(=O)N1CCC(N2Cc3cccc(C(=O)Nc4ccc(CC)cc4)c3C2=O)CC1,x,34*,-3,0,x
O=C(NCCc1ccccc1)C1CCN(S(=O)(=O)N2CCCC2)CC1,53,-4,5,33*,-6
C=C(C)CC(NCc1ccco1)c1ccc(OC)cc1 (configuration not stated),x,10,5,31*,x
CC(=O)Nc1nc(C)nc(C)c1C(C)=O,124,-4,-7,-12,-23
O=C(CN(Cc1ccccc1F)C(=O)Cn1nnc(-c2cccs2)n1)NCC1CCCO1 (configuration not stated),76,18,-5,1,-2
CCOC(=O)C1CCCN(C(=O)Cc2c(F)cccc2Cl)C1 (configuration not stated),97,-3,-5,35*,3
O=[N+]([O-])c1cccc(-c2nc(-c3cccs3)c(-c3cccs3)[nH]2)c1,x,16,-5,-4,x
CC(=O)N1CCC(N(C(=O)Nc2ccc(C)c(C)c2)C2CCCC2)CC1,126,7,1,3,-19
COC(=O)CSc1nc2cc3c(cc2cc1C)OCCO3,91,36*,0,6,-2
Cc1ccc(O)c(-c2cc(C(F)(F)C(F)F)[nH]n2)c1,90,17,34,12,37
N#CC1=C(N)C(C#N)(C#N)C(c2cccnc2)C2CC(c3ccccc3)CC=C12 (configuration not stated),x,14,0,71*,x
OC(CSc1c(Cl)cccc1Cl)CN1CCN(c2ccccc2F)CC1 (configuration not stated),x,26,4,-2,x
CCCCOC(=O)CCn1[nH]c(=O)c2ccccc2c1=O,91,8,5,-7,7
Cc1cccc(Sc2c(C=O)c3ccccc3n2C)c1,x,24,-3,4,x
C[C@H]1C[C@@H]2[C@H]([C@@H](O)C[C@@]3(C)[C@H]2CC[C@]3(O)C(=O)CO)[C@@]2(C)C=CC(=O)C=C12,103,x,x,x,3
COc1ccc(-c2[nH]c(-c3ccc4c(c3)OCO4)nc2-c2ccccc2)cc1,x,34*,-8,62*,x
COc1ccc(C2CC(c3ccc(Cl)c(Cl)c3)Nc3nc(N)nn32)cc1 (configuration not stated),111,36*,-6,1,26
CC1(C)CC(=O)C2=C(C1)OC1=C(C(=O)CC(C)(C)C1)C2c1ccc(O)cc1O,-0.6*,-5,-2,3,11
COCCCn1c(N)c(-c2nc3ccccc3n2C)c2nc3ccccc3nc21,x,73*,5,10,x
COC(=O)CN(c1ccc(OC)cc1)S(=O)(=O)c1c(C)noc1C,76,33*,2,1,-18
CCCCOC(=O)Nc1cccc(C(=O)OCC)c1,x,0,-2,5,x
CC(=O)C1=C(C)Nc2ncnn2C1c1ccccc1OCc1ccccc1 (configuration not stated),99,0,-1,-1,23
O=c1c2ccccc2nnn1CSc1nc2ccccc2c(=O)n1Cc1ccco1,82,x,x,x,9
CCOc1cc(CNCCO)cc(Br)c1OCc1ccc(Cl)cc1,x,27,78*,1,x
Cc1cccc(-n2ncc3c(N4CCN(c5nc(C)cc(C)n5)CC4)ncnc32)c1,130,x,x,x,-12
SMILES,HER2 expr 66K,PostGolgi ctrl,E coli WT exp,PostGolgi yeast,Ecoli tolC
O=c1cc(CO)occ1OCc1cccc(F)c1,x,33*,7,11,x
Cc1cc(C)c2c(=O)[nH]c(=O)n(Cc3ccccc3)c2n1,88,43*,-5,8,1
CCCCCc1ccc(-c2ccc(=O)[nH]n2)cc1,133,31*,-4,-6,14
COc1cc(NS(=O)(=O)c2ccc(OC)c(C)c2C)c(OC)cc1Cl,58,36*,-11,-5,65*
COc1ccc(-c2noc(-c3ccccc3C(=O)NCc3ccco3)n2)cc1OC,131,31*,-10,-2,9
O=C(c1cccc(F)c1)N1CCN=C1SCc1cccnc1,100,3,-7,-4,-26
O=C(Nc1nc(-c2cccs2)cs1)c1ccc(S(=O)(=O)N2CCCCC2)cc1,28,41*,-8,18,30
COc1ccc(NC(=O)c2ccc(Cl)c(S(=O)(=O)N3CCc4ccccc4C3)c2)cn1,67,45*,-10,-2,62*
O=C(CSc1nnnn1-c1ccccc1)N1CCc2ccccc21,89,-2,-6,9,-4
Cc1ccnc(SCC(=O)n2c3c(c4ccccc42)CC(C)CC3)n1 (configuration not stated),x,35*,-2,-5,x
Cc1cccc(CCNC(=O)c2nnc(Cc3ccc(Cl)cc3)o2)c1,76,x,x,x,2
CCn1c(NC(=O)Nc2ccccc2OC)nc2ccccc21,97,19,1,7,7
Oc1ccc(N2CCN(C(c3cccs3)c3nnnn3CCc3ccccc3)CC2)cc1 (configuration not stated),100,35*,-4,8,20
O=C(NCCOc1ccccc1)c1cc2ccccc2o1,96,20,-1,-9,21
Cc1ccccc1N1CCN(C(=O)CCN2C(=O)c3ccccc3C2=O)CC1,x,25,0,14,x
CCc1nnc(NC(=O)C2CCCN2S(=O)(=O)c2ccc(C)cc2)s1 (configuration not stated),86,8,1,0,-9
C=CCn1c(SCC(N)=O)nnc1-c1cccc(Br)c1,108,18,1,-6,2
CC(/C=N/NC(=O)c1ccncc1)=C\c1ccc(C(C)C)cc1,x,35*,-1,30*,x
CC(=O)Nc1cccc(C(=O)OC(C(=O)c2ccc(C)c(C)c2)c2ccccc2)c1 (configuration not stated),x,25,-7,-2,x
CCOC(=O)N1CCN(C(=O)CSCc2nc(-c3ccccc3C)oc2C)CC1,-23*,15,-1,-1,12
Cc1c(Cl)c([N+](=O)[O-])nn1Cc1ccc(C(=O)N/N=C\c2cccc(Br)c2)o1,x,18,-8,67*,x
N#C/C(=N\Nc1c(Cl)cccc1Cl)C(=O)NN,x,9,10,2,x
Cn1nc(C(F)(F)F)c(C(=O)Nc2cccc(Cl)c2)c1Cl,x,5,-3,13,x
CCSc1nnnn1-c1ccccc1,x,-7,3,-3,x
CN1CCN(c2ccccc2NC(=O)c2ccc(Br)o2)CC1,105,-5,5,4,4
C=C(C)Cn1c(SCC)nc2ccccc2c1=O,102,44*,3,1,25
CCOP(=O)(c1ccccc1Cl)C1(O)CCCCC1 (configuration not stated),-28*,1,0,4,-13
